Source: PubChem (Broad Institute)
A1 apoptosis 2: blocks A1, raising caspase activity. MEF A1-2A-BIM cells, caspase-Glo luminescence, 3 h; percent of clofoctol response, DMSO zero. caspase activation, % (no concentration beside the values). 24,000 tested, under 10 active. AID 2465; in the data active = caspase activation above about 5.9%
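Test system – A1-2A-BIM-expressing MEF cells · Input – 2500 cells/well · Medium – RPMI-1640 growth medium with 10% FBS · Compound dosing – 50 nL pinned compound · Timing – 3 h compound exposure at 37 °C · Technique – Caspase-Glo luminescence (DEVD substrate) · Evaluation – Caspase-3/7 activity from luminescence increase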
INS-1E rescue: preserves ATP levels in cytokine-treated INS-1E cells; INS-1E cytokine-induced death, ATP luminescence, 48 h; normalised: neutral wells 0, positive control 100; protection from cytokine-induced ATP loss, % at 10 µM; 20,000 tested, 0.1% active;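 active = mean replicate protection from cytokine-induced ATP loss at least 50% and at least 75% of replicates each reaching 50%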
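Test system: INS-1E rat cells | Quantity: 8000 cells per well | Medium: Phenol-red-free RPMI with 5% fetal bovine serum | Reagent: Cytokine cocktail of IFN-γ, TNF-α and IL-1β | Doses: One compound concentration, pin transfer | Timing: 48 h co-treatment, 10 min post-lysis read | Technique: Luminescent ATP assay (CellTiter-Glo)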
T cruzi HTS: blocks T. cruzi growth inside host cells. intracellular Trypanosoma cruzi in host cells, plate reader. activity score (inhibition), % at 5.01 µM. 22,000 tested, 4.9% active; in the data active = activity score above about 55%;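 also: parasites and compound incubated about four days before reading; 0% = median of neutral control wells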
Numbers without * were called inactive; · = not tested or not shown. The entries come from a sample that favours hits as a whole.

SMILES | A1 apoptosis 2 | INS-1E rescue | T cruzi HTS
COc1ccc(COC[C@@]23Oc4ccccc4[C@@H](NC(=O)N2C)[C@H]3COC(=O)c2ccccc2)cc1 | 1 | · | ·
O=C(CCCCC(=O)N/N=C/c1c(O)ccc2ccccc12)NO | 0 | 132* | -4
Cc1noc(C)c1S(=O)(=O)Nc1ccc2c(c1)CC(=O)N([C@@H](C)CO)C[C@@H](C)[C@H](CN(C)Cc1ccc(Cl)c(Cl)c1)O2 | -1 | · | ·
C[C@@H]1CCCCO[C@H](CN(C)Cc2ccc(Cl)c(Cl)c2)[C@@H](C)CN([C@H](C)CO)C(=O)c2cc(NC(=O)Nc3cccc4ccccc34)ccc2O1 | 1 | -17 | 62*
Cc1noc(C)c1NC(=O)Nc1ccc2c(c1)C(=O)N([C@@H](C)CO)C[C@H](C)[C@H](CN(C)C(=O)NC(C)C)OCCCC[C@H](C)O2 | -1 | · | ·
COC(=O)CCCCCCC(=O)N/N=C/C[C@H](C)CCC=C(C)C | 0 | -6 | 6
CN(CCO)c1ccc(/C=N/NC(=O)c2ccccn2)cc1 | -12 | -12 | 31
C[C@@H]1CCCCO[C@@H](CN(C)CC2CCCCC2)[C@@H](C)CN([C@H](C)CO)C(=O)c2cc(NC(=O)Nc3ccc(C(F)(F)F)cc3)ccc2O1 | · | -12 | 73*
Cc1nnc(Sc2ccc(/C=N/NC(=O)c3cccc(C(=O)NO)c3)o2)n1C | · | 4 | -23
C[C@@H]1CCCCO[C@@H](CN(C)C(=O)Nc2ccc(C(F)(F)F)cc2)[C@@H](C)CN([C@H](C)CO)C(=O)c2cc(NC(=O)c3ccccc3)ccc2O1 | 0 | -10 | 59*
C[C@@H]1CN([C@@H](C)CO)C(=O)c2cccc(NC(=O)c3nc4ccccc4s3)c2O[C@@H]1CN(C)C(=O)Nc1ccc2c(c1)OCO2 | -1 | -14 | 10
C[C@H]1CN([C@@H](C)CO)C(=O)c2cccc(NS(=O)(=O)c3ccccc3)c2O[C@H]1CN(C)Cc1ccc(C(=O)Nc2ccccc2N)cc1 | -1 | -10 | 53
CN(C)CCCNC(=O)[C@@]1(c2ccc([N+](=O)[O-])cc2)CC(=O)N(CC23CC4CC(CC(C4)C2)C3)[C@@H]1c1ccc(CO)cc1 | 0 | · | ·
C[C@H](CO)N1C[C@H](C)[C@H](CN(C)Cc2ccc(C(=O)O)cc2)Oc2c(NC(=O)c3ccncc3)cccc2C1=O | -1 | 8 | -27
C[C@@H]1CN([C@H](C)CO)C(=O)c2cccc(NC(=O)c3ccc(-c4nccs4)cc3)c2O[C@@H]1CN(C)Cc1ccc(C(F)(F)F)cc1 | 1 | -23 | 44
Cc1ccc(S(=O)(=O)Nc2ccc3c(c2)C(=O)N([C@H](C)CO)C[C@H](C)[C@H](CN(C)Cc2ccc(C(F)(F)F)cc2)O3)cc1 | 0 | -18 | 69*
C[C@@H]1CN([C@@H](C)CO)C(=O)c2cccc(NC(=O)CCCCCC(=O)Nc3ccccc3N)c2O[C@H]1CN(C)CC1CC1 | · | 11 | 60*
C[C@@H]1CN([C@@H](C)CO)C(=O)Cc2cc(NC(=O)Nc3ccc4c(c3)OCO4)ccc2O[C@@H]1CN(C)Cc1ccc2c(c1)OCO2 | · | -9 | 25
C[C@H](CO)N1C[C@H](C)[C@H](CN(C)Cc2ccc3c(c2)OCO3)Oc2ccc(NC(=O)Nc3cccc4ccccc34)cc2C1=O | -1 | -19 | 61*
COCCCNC(=O)[C@@]1(Cc2ccccc2I)c2ccccc2C(=O)N(Cc2ccccc2OC)[C@H]1c1ccc(CO)cc1 | 0 | · | ·
C[C@H]1CN([C@@H](C)CO)C(=O)Cc2cc(NC(=O)Nc3ccc(F)cc3)ccc2O[C@@H]1CN(C)Cc1ccc(Oc2ccccc2)cc1 | · | -25 | 70*
C[C@@H]1CN([C@@H](C)CO)C(=O)Cc2cc(NC(=O)Nc3ccc(F)cc3)ccc2O[C@H]1CN(C)Cc1ccc(C(=O)Nc2ccccc2N)cc1 | -1 | · | ·
Cc1ccc(S(=O)(=O)N[C@H](C(=O)NCCn2cc(CN3C(=O)COC[C@H]3c3ccccc3)nn2)C(C)C)cc1 | 1 | · | ·
C[C@H]1CN([C@@H](C)CO)C(=O)Cc2cc(NC(=O)Nc3ccc(C(F)(F)F)cc3)ccc2O[C@H]1CN(C)S(=O)(=O)c1ccc(Cl)cc1 | 2 | -23 | 52
C[C@H]1CN([C@@H](C)CO)C(=O)Cc2cc(NC(=O)Nc3ccc(C(F)(F)F)cc3)ccc2O[C@H]1CN(C)CC1CCCCC1 | · | -56 | 72*
C[C@H]1CN([C@@H](C)CO)C(=O)Cc2cc(NC(=O)Nc3ccccc3)ccc2O[C@@H]1CN(C)Cc1ccc(C(F)(F)F)cc1 | 0 | -24 | 27
C[C@H]1CN([C@@H](C)CO)C(=O)c2cccc(NC(=O)c3ccc(-c4nccs4)cc3)c2O[C@@H]1CN(C)Cc1ccc(C(=O)Nc2ccccc2N)cc1 | · | 25 | 75*
Cc1cccc(CN(C)C[C@@H]2Oc3ncc(C#CCN(C)C)cc3C(=O)N([C@H](C)CO)C[C@@H]2C)c1 | · | · | 3
C[C@@H]1CCCCO[C@@H](CN(C)S(=O)(=O)c2cccs2)[C@H](C)CN([C@H](C)CO)C(=O)c2cc(NC(=O)Nc3cccc4ccccc34)ccc2O1 | 1 | · | ·
O=C(CCCCC(=O)N/N=C/c1ccc(Br)cc1)NO | 0 | · | ·
